Data: article PMC3496770 (Journal of chromatography. A, 2012)

How the values were obtained:
[1] = measured by this polymer-water method; cited from earlier work
[2] = Determination of log Ppw and pKa by polymer film; type: physicochemical; settings: both UHPLC and plate reader; p>0.05
Outline: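 The solute, in 20 mM phosphate-citrate, 20 mM phosphate or TFA buffers (pH 0.9–10.0), was added over the films and shaken at 500 rpm, 25 °C, to equilibrium. The aqueous supernatant was quantified by C18 UHPLC or plate-reader UV at 343 nm. Dpw came from initial versus equilibrium aqueous concentration and phase ratio. Ppw and pKa were derived across pH. Duplicates, SEM.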

Clc1ccc(COC(Cn2ccnc2)c2ccc(Cl)cc2Cl)cc1 (centres unmarked) [econazole]
log P [1]: 4.83

CC1=CC(c2ccccc2)=NS(=O)(=O)N1 [2H-1,2,6-thiadiazine, 3-methyl-5-phenyl-, 1,1-dioxide]
Ppw− (conditional partition coefficient of the anionic form) [2]: statistically zero
